RAD54 branch = blocks human RAD54 Holliday junction branch migration | 360,000 compounds, 0.14% hits | AID 602329 | inhibition, % at 10.4 µM | FAM/BHQ fluorescence | Q92698;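 active = mean normalized replicate activity at least 40 and at least half of replicates scoring 40 or more; inconclusive = only one of the two criteria met; inactive = mean below 40 and under half of replicates reaching 40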;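 also: inhibitors cause a drop in the FAM fluorescence signal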
Target sequence (Q92698 whole entry, looked up): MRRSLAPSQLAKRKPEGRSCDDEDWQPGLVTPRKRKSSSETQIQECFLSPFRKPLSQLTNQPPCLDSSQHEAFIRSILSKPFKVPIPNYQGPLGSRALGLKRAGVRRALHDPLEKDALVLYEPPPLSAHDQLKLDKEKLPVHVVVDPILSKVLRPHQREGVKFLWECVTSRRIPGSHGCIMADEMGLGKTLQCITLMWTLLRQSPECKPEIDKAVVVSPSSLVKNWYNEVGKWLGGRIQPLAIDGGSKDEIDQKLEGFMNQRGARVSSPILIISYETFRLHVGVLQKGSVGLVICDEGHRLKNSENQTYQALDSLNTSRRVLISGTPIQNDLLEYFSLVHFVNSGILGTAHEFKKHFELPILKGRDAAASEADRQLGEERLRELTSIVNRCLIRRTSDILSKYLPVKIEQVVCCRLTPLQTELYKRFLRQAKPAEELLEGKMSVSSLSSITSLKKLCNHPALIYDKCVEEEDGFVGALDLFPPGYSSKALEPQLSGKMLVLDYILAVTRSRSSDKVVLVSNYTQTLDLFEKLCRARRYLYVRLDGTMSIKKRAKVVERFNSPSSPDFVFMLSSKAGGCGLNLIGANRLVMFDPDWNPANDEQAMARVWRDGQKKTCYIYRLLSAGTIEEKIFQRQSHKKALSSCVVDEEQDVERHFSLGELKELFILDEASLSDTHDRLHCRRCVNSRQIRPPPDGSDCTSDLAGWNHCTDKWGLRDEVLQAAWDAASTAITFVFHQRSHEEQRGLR
N-glyco inh = blocks N-linked glycosylation in D54 reporter cells; reporter increase, % at 12.5 µM; 360,000 compounds, 0.23% hits; D54 ERlucT glycosylation luciferase reporter, 24 h; percent of 100 nM tunicamycin response;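 active = mean luciferase reporter signal, scaled so untreated is 0 and the glycosylation-blocking control 100, at or above a set limit in every replicate; inconclusive = mean reaches the limit but not every replicate does; inactive = mean below the limit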;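 also: luciferase carries N-glycosylation sites so blocking glycosylation raises the light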
FN deposition inh = fibronectin deposition inhibition; AH1F fibroblasts, Alexa488-fibronectin deposition fluorescence, overnight; inhibition, % at 12.6 µM; 350,000 compounds, 0.086% hits;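 active = mean inhibition across replicates of 30% or more, regardless of how many single replicates reach that level; inconclusive = mean under 30% yet at least half of replicates reach 30%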
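Assay system: AH1F fibroblast monolayer, labelled fibronectin deposition. Amount: 10000 cells per well. Also added: labelled fibronectin 24 nM. Compound: single-point pinned compound. Incubation: cell attachment 1 h, compound and FN exposure overnight. Detection: fluorescence after three HBSS washes, excitation 485 nm, emission 525 nm. Read-out: inhibition of fibronectin deposition signal.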
RAD52 inh = blocks human RAD52 DNA annealing | recombinant RAD52 DNA annealing, FRET fluorescence | AID 651710 | P43351 | inhibition, % at 18.7 µM | 360,000 compounds, 0.46% hits;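 active = every replicate showing at least 50% inhibition; inconclusive = mean inhibition at least 50% but not in every replicate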
NSD2 HMT inh = blocks human histone methyltransferase NSD2; O96028; NSD2 peptide methylation, AlphaScreen, 120 min; inhibition, % at 12.5 µM; 310,000 compounds, 0.54% hits; AID 743445; in the data active = inhibition above about 50%
MLL AF4-AF9 inh = MLL-AF4/AF9 protein interaction inhibition; P42568; AlphaScreen, biotin-AF4 peptide binding to FLAG-AF9; inhibition, % at 10 µM; 350,000 compounds, 0.47% hits; AID 651704;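 active = every replicate reaching a set inhibition limit, whatever the replicate mean, cut at about 25% in these data; inconclusive = mean inhibition reaches that limit but some replicates miss it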
A number is an active result; . = inactive; ? = inconclusive; / = no result given; ! = not active in a repeat. Most compounds without a hit are left out; they make up all but 1.2% or so of the library.

SMILES	RAD54 branch	N-glyco inh	FN deposition inh	RAD52 inh	NSD2 HMT inh	MLL AF4-AF9 inh
Cc1ccccc1S(=O)(=O)N1[C@@H]2CNC[C@H]1C2c1ccc(-c2ccccc2)cc1 (some centres undefined)	/	/	.	55!	/	.
CC(C)N(CC(=O)Nc1ccc(Cl)cc1C(F)(F)F)C(=O)CCl	/	33.9	.	.	.	.
CNCCC=C1c2ccccc2CCc2ccccc21	.	.	.	.	/	38!
COc1ccc(NC(=O)CCN2C(=O)c3ccccc3C2=O)c(OC)c1	.	.	.	.	.	.
CCC(=O)Nc1ccc2c(c1)OC[C@H](C)N(CCc1ccccc1)C[C@@H](C)[C@@H](OC)CN(C)C2=O	.	/	.	.	/	.
C[C@]1(O)CC(=O)C=C[C@H]1Nc1ccccc1	.	44.0	.	.	/	.
Cc1ccc(S(=O)(=O)NNC(=O)c2cccc(O)c2)cc1	/	.	.	.	.	48.3
c1ccc2c(c1)nc(N1CCOCC1)c1c3ccccc3[nH]c21	/	38.9	/	.	.	.
NC(=O)CC(NC(=O)Cc1cccc2ccccc12)c1ccc(NC2CCN(Cc3ccccc3)CC2)c([N+](=O)[O-])c1 (centres undefined)	.	.	.	.	/	54
O=C(O)CCNc1ccc(NCCC(=O)O)c2c1C(=O)c1ccccc1C2=O	/	.	.	.	56	32
O=C(Nc1cccc(Cl)c1)N1[C@@H]2CNC[C@H]1C2c1ccc(/C=C/c2ccccc2)cc1 (some centres undefined)	/	/	.	60.2!	/	.
CCCNC(=O)N1[C@H](CO)[C@@H]2c3ccccc3N(C(=O)c3ccc(F)cc3)C[C@@H]21	.	/	/	.	/	.
Brc1ccc(-c2csc(-c3c[nH]c4ccccc34)n2)cc1	.	.	/	/	.	/
C[C@@H]1CCCCO[C@H](CN(C)Cc2ccc(C(F)(F)F)cc2)[C@@H](C)CN([C@@H](C)CO)C(=O)c2cc(NC(=O)CCCN(C)C)ccc2O1	.	/	/	.	/	.
COc1ccc(NC(=O)Nc2ccc3c(c2)C(=O)N([C@@H](C)CO)C[C@H](C)[C@H](CN(C)C(=O)Nc2ccc(OC)cc2)OCCCC[C@H](C)O3)cc1	.	/	.	.	/	.
Cc1c(OCC(=O)N(C)c2ccccc2)ccc2c3c(c(=O)oc12)CCC3	.	.	.	.	.	32
C[C@H]1CN([C@@H](C)CO)S(=O)(=O)c2ccc(C3=CCCCC3)cc2O[C@H]1CN(C)Cc1ccccc1F	.	/	/	.	/	.
CN(C)C(=O)c1ccc(-c2ccc(C3[C@H]4CNC[C@@H]3N4C(=O)Nc3cccc(Cl)c3)cc2)cc1 (some centres undefined)	/	/	.	55.8	/	.
CCOC(=O)c1ccc(-c2ccc(/C=N/NC(=O)CN(c3ccccc3Cl)S(C)(=O)=O)o2)cc1	/	.	/	/	.	/
CC(=O)C1=C(O)C(=O)N(c2ccc(O)cc2)C1c1ccc([N+](=O)[O-])cc1 (centres undefined)	.	.	36.0	.	.	.
O=C(NC1CCCC1)N[C@H]1CC[C@@H](CC(=O)N2CCOCC2)O[C@@H]1CO	.	/	/	.	/	.
COCCNC(=O)CN(C(=O)CCC(=O)Nc1ccccn1)c1cc(C)ccc1C	.	.	.	.	.	25.7
CN(C)CCNC(=O)c1ccccc1-c1ccccc1	.	.	.	/	.	/
C[C@H]1CN([C@@H](C)CO)C(=O)Cc2cc(NC(=O)Nc3cccc4ccccc34)ccc2O[C@H]1CN(C)Cc1ccccc1	.	/	/	.	/	.
CCS(=O)(=O)N1CCCCN2[C@H](CO)[C@@H](c3ccc(C#Cc4ccccc4OC)cc3)[C@H]2C1	.	/	/	.	/	.
SMILES	RAD54 branch	N-glyco inh	FN deposition inh	RAD52 inh	NSD2 HMT inh	MLL AF4-AF9 inh
C[C@@H]1CN([C@@H](C)CO)C(=O)c2cc(NC(=O)Cn3cnnn3)ccc2O[C@H]1CN(C)C(=O)Nc1ccc(F)cc1	.	/	.	.	/	.
O=C(C[C@H]1CC[C@@H](NC(=O)C2CCOCC2)[C@@H](CO)O1)NCC1CC1	/	/	/	.	/	.
CN(C)CC#Cc1ccc([C@@H]2[C@@H](CO)N3CCCCN(C(=O)CN(C)C)C[C@@H]23)cc1	.	/	/	71	/	.
CNC[C@@H]1Oc2ccc(N)cc2C(=O)N(C)C[C@H]1C	/	/	.	/	/	/
Cc1noc(C)c1NC(=O)N(C)C[C@@H]1OCCCC[C@H](C)Oc2ccc(NS(C)(=O)=O)cc2C(=O)N([C@@H](C)CO)C[C@H]1C	.	/	/	/	/	/
O=S(=O)(c1cccc(Cl)c1)N1[C@@H]2CNC[C@H]1C2c1ccc(-c2cccc(F)c2)cc1 (some centres undefined)	/	/	.	54!	/	.
COc1cccc(S(=O)(=O)N2C[C@@H]3N[C@H](C2)C3c2ccc(-c3ccccc3C)cc2)c1 (some centres undefined)	/	/	.	.	/	.
COc1cccc(-c2ccc3c(c2)[C@@H]2[C@@H](CCN2C(=O)Cc2ccccc2)[C@H](CO)N3)c1	.	/	.	.	/	.
O=C(Nc1ccc(Cl)cc1)N1C[C@H]2[C@@H](c3ccccc31)[C@@H](CO)N2C(=O)c1ccccn1	.	/	/	.	/	.
CCNC(=O)C[C@H]1CC[C@@H]2[C@H](COc3ccc(NC(=O)c4cccs4)cc3C(=O)N2C)O1	.	/	.	.	/	.
CCOC(=O)N(C)C[C@@H]1OCc2cn(nn2)CCCC(=O)N([C@@H](C)CO)C[C@@H]1C	.	/	.	.	/	.
CC(C)(C)c1cc(Cl)c(O)c(NC(=S)NC(=O)c2cccnc2)c1	/	.	30.3	.	.	.
C[C@@H]1CCCCO[C@H](CN(C)CC2CC2)[C@H](C)CN([C@@H](C)CO)C(=O)c2cc(NC(=O)c3ccccc3)ccc2O1	.	/	.	51.6	/	.
C[C@H]1CN(S(=O)(=O)C(C)(C)C)[C@H](CCO)/C1=C\c1ccccc1	.	.	.	.	/	.
CC(=O)Nc1ccc(NC(=O)Nc2ccc3c(c2)N(C)C(=O)CS3)cc1	/	.	.	.	.	.
COc1ccc(NC(=O)N2CCCCN3[C@H](CO)[C@@H](c4ccc(C#Cc5ccccc5)cc4)[C@H]3C2)cc1	.	/	/	69.8	/	.
Cc1ccccc1S(=O)(=O)NCC[C@@H]1CC[C@@H](NC(=O)C2CCCC2)[C@H](CO)O1	.	/	.	.	/	.
CCCN1C[C@H](C)[C@@H](OC)CN(C)C(=O)c2ccc(NC(=O)c3cccc(F)c3)cc2OC[C@H]1C	.	/	.	.	/	45
CN1C(=O)CSc2ccc(NC(=O)Nc3ccccn3)cc21	/	31.2	/	.	.	.
C[C@@H]1CCc2cnnn2COC[C@H](Cc2ccccc2)NC1=O	/	/	.	/	/	/
COc1ccc(Oc2ccc(/C=N/NC(=O)c3cccnc3)cc2[N+](=O)[O-])cc1	/	.	.	.	.	.
O=C1c2ccccc2-c2onc3c(N4CCN(CCO)CC4)cc(N4CCN(C(=O)c5ccco5)CC4)c1c23	.	.	.	.	.	76
COc1ccc(NC(=O)Nc2ccc3c(c2)[C@@H]2C[C@@H](CC(=O)N(C)C)O[C@@H](CO)[C@@H]2O3)cc1	.	/	.	.	/	.

Compound activity from PubChem BioAssay.
